# Results published in ChEMBL document CHEMBL1671778, “Synthesis and serotonin transporter activity of 1,3-bis(aryl)-2-nitro-1-propenes as a new class of anticancer agents” (Bioorg Med Chem, 2011).
# Active and inactive are the calls of the source. The rule behind the calls is not given here.
# Legend:
# [1] = biological target: T1, Sodium-dependent serotonin transporter (Homo sapiens, UniProt P31645); settings: HEK293, at 1 µM
# Target sequence in this assay (P31645 whole entry, looked up): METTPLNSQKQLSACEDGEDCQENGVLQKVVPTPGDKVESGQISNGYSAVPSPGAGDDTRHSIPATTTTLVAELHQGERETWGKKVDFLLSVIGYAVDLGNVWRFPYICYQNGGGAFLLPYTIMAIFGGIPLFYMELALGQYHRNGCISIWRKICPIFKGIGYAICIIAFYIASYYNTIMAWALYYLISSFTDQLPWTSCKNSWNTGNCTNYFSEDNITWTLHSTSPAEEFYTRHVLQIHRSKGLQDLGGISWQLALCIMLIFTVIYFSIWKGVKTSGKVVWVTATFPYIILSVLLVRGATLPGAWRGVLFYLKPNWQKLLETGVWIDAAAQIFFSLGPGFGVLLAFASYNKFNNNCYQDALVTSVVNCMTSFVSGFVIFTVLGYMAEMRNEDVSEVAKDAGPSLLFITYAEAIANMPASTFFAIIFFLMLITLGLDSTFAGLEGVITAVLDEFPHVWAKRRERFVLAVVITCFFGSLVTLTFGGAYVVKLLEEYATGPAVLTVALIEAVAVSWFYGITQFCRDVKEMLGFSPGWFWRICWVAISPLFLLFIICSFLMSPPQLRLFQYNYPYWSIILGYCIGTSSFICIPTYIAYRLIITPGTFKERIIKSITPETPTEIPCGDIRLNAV
# HEK293 [2] = test: Cytotoxicity against human HEK293 cells assessed as decrease in cell viability after 48 hrs neutral red dye assay; type: functional, cell-based; settings: HEK293, 48 h
# In short: (§1)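 5x10^4 cells/well grown to sub-confluence (24-36 h), then exposed to compound 48 h. Neutral red dye 3+1 h, solubilised in 50% ethanol/1% acetic acid, absorbance 540 nm (690 nm background). Viability as percent of vehicle-treated cells; pEC50 by non-linear sigmoidal regression over 4 concentrations, triplicate on two independent days. Controls 30 mM sodium azide, 2% Triton-X. HEK293-hSERT cells kept in Geneticin, used up to 30 passages.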
# MDA-MB-231 = test: Cytotoxicity against human MDA-MB-231 cells assessed as decrease in cell viability 10 or 50 uM after 24 hrs Alamar blue assay; type: functional, cell-based
# In short: (§2)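 1-5x10^4 cells/200 µl given 10 or 50 µM for 24 h (MUTU-I, MDA-MB231, PBMC) or […]. Alamar Blue at 37 °C in the dark 4-6 h, then fluorescence read with 544/590 nm. Media-only background subtracted; untreated cells set as 100% viability. Mean of six points (triplicate, two independent days). PBMCs from a healthy donor, isolated by ficoll density separation.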
# SH-SY5Y [3] = test: Cytotoxicity against human SH-SY5Y cells expressing human SERT assessed as decrease in cell viability after 48 hrs neutral red dye assay; type: functional, cell-based
# HEK293 [4] = test: Cytotoxicity against human HEK293 cells expressing human SERT assessed as decrease in cell viability after 48 hrs neutral red dye assay; type: functional, cell-based; settings: HEK293, 48 h
# In short: as §1
# [5] = Induction of apoptosis in human chemosensitive MUTU-I cells assessed as formation of apoptotic bodies by propidium iodide FACS analysis; type: functional, cell-based
# PBMC = test: Cytotoxicity against human PBMC cells assessed as decrease in cell viability 10 or 50 uM after 24 hrs Alamar blue assay; type: cell-based
# In short: as §2
# DG-75 [6] = test: Induction of apoptosis in human chemoresistant DG75 cells assessed as formation of apoptotic bodies by propidium iodide FACS analysis; type: functional, cell-based
# [7] = biological target: T1, Sodium-dependent serotonin transporter; test: Inhibition of [3H]-serotonin reuptake at human SERT expressed in HEK293 cells after 15 to 20 mins by fluorescence neurotransmitter transporter assay; type: cell-based
# Target sequence in this assay (P31645 whole entry): as the sequence (P31645 whole entry, looked up) above
# SH-SY5Y [8] = test: Antiproliferative activity against human SH-SY5Y cells after 24 hrs Alamar blue assay; type: functional, cell-based
# In short: (§3)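 Alamar Blue viability: 1-5x10^4 cells/well treated 24 h, then Alamar Blue (pre-warmed) 4-6 h at 37 °C in the dark. Fluorescence read at 590 nm (excitation 544 nm), background of medium plus dye subtracted, untreated cells = 100% viability. Miconazole 10 µM as cell-death control. Range 1 µM-1 mM, triplicate on two independent days. pEC50 from non-linear sigmoidal regression.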
# [9] = biological target: T1, Sodium-dependent serotonin transporter; settings: HEK293, at 100 µM
# Target sequence in this assay (P31645 whole entry, looked up): as above
# DG-75 [10] = test: Cytotoxicity against human chemoresistant DG75 cells expressing SERT assessed as decrease in cell viability 10 or 50 uM after 72 hrs Alamar blue assay; type: functional, cell-based
# In short: as §2
# DG-75 [11] = test: Antiproliferative activity against human DG75 cells after 24 hrs Alamar blue assay; type: functional, cell-based; settings: DG-75, 24 h
# In short: as §3
# MUTU-I [12] = test: Induction of apoptosis in human chemosensitive MUTU-I cells assessed as chromatin condensation and membrane bledding at 10 uM after 4 hrs; type: functional, cell-based
# In short: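 Cells at 3x10^5 cells/mL exposed for 4 h or 8 h. 150 µl aliquots were cytocentrifuged onto slides (500 ×g, 2 min), air-dried, methanol-fixed, and stained with eosin Y and methylene blue. Morphology was examined by light microscopy at 60x.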
# MUTU-I [13] = test: Induction of apoptosis in human chemosensitive MUTU-I cells assessed as caspase 3/7 activation at 10 uM after 4 hrs; type: functional, cell-based
# MUTU-I [14] = test: Induction of apoptosis in human chemosensitive MUTU-I cells assessed as induction of PARP cleavage at 10 uM after 4 hrs; type: functional, cell-based
# In short: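 PARP cleavage by Western blot: 5x10^6 cells pelleted (500 ×g, 5 min), washed, and lysed in Laemmli buffer with protease inhibitors. Lysates run on 8% SDS-PAGE, transferred to PVDF, and probed with anti-PARP detecting full-length 113 kDa and cleaved 85 kDa forms. HRP secondary antibody, chemiluminescence detection.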
# [15] = Cytotoxicity against human chemosensitive MUTU-I cells expressing SERT assessed as decrease in cell viability 10 or 50 uM after 24 hrs Alamar blue assay
Structure (SMILES),inhibition [1] [%],EC50 (HEK293 [2]) [µM],Activity (MDA-MB-231),EC50 (SH-SY5Y [3]) [µM],EC50 (HEK293 [4]) [µM],EC50 [5] [µM],Activity (PBMC),EC50 (DG-75 [6]) [µM],IC50 [7] [µM],EC50 (SH-SY5Y [8]) [µM],inhibition [9] [%],Activity (DG-75 [10]),"EC50 (DG-75 [10]; DG-75, 72 h) [µM]",EC50 (DG-75 [11]) [µM],Activity (MUTU-I [12]),Activity (MUTU-I [13]),Activity (MUTU-I [14]),IC50 [15] [µM]
CSc1ccc(CC(Cc2ccc(SC)cc2)NC=O)cc1,5,> 10000,Active,31.6,100,13,Non-toxic,10,15.7,31.6,85,Active,31.6,5010,–,–,–,–
CC(=O)O[C@H]1C(=O)[C@@]2(C)[C@H]([C@H](OC(=O)c3ccccc3)[C@]3(O)C[C@H](OC(=O)[C@H](O)[C@@H](NC(=O)c4ccccc4)c4ccccc4)C(C)=C1C3(C)C)[C@]1(OC(C)=O)CO[C@@H]1C[C@@H]2O [PACLITAXEL],–,–,–,–,–,–,–,–,–,–,–,–,–,–,inactive,inactive,inactive,0.01
